Assay outcomes (PubChem BioAssay)
This excerpt belongs to a sample that is enriched for hits.
L major viab – Leishmania major promastigote growth inhibition | Leishmania major promastigotes, resazurin fluorescence viability | inhibition, % at 10 µM | 200,000 tested, 9% active; in the data active = inhibition above about 50%;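 note: promastigotes grown with compound for 44 hours at 28 °C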
MDM2 E3 inh – inhibitors of human Mdm2 E3 ubiquitin ligase; Q00987; cell-based MDM2 ubiquitination luciferase reporter, 2 h; 0 = plate control, 100 = twice control, blank-subtracted; signal enhancement, % at 5 µM; 210,000 tested, 0.11% active; AID 1230;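 active = signal enhancement of 30% or more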;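 note: luminescence tracks abundance of the self-degrading MDM2-luciferase fusion protein; higher signal means inhibition of MDM2 E3 ligase activity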
Target sequence (Q00987 whole entry, looked up, the tested form may be a part): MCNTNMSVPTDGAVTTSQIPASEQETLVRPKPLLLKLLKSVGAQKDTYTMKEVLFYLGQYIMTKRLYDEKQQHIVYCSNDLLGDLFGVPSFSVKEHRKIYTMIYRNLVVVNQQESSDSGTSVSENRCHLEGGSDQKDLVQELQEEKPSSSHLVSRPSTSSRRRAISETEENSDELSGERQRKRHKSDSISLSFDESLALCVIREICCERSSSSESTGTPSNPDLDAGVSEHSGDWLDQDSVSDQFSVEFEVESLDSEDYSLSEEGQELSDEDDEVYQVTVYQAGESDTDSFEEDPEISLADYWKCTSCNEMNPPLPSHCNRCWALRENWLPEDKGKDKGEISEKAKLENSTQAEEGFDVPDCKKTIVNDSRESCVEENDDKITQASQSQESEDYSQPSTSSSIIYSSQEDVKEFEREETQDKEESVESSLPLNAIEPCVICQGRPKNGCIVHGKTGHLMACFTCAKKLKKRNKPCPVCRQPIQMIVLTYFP
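System: stable MDM2–luciferase fusion reporter cells / Input: 2000 cells seeded into each well / Schedule: 4 h settle plus 2 h compound, 37 °C / Compound: single-point 5 µM / Buffer or medium: cells held in DMEM / Benchmarks: control and blank well means / Evaluation: percent signal gain over controls, blank-subtracted / Measured by: luciferase luminescence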
S1P4 agonist – agonists of human S1P4 receptor; O95977; S1P4-expressing cell line, agonist reporter assay; activation, % at 4.98 µM; 220,000 tested, 0.35% active; AID 1509; in the data active = activation above about 11%
S1P3 antag – S1P3 (human) receptor antagonism | Q99500 | CHO S1P3 NFAT-BLA reporter, FRET fluorescence, antagonist mode | inhibition, % at 4.98 µM | 170,000 tested, 0.27% active;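 active = inhibition above the plate cutoff, the mean inhibition of test wells on that plate plus 3 SD, cut at about 28% in these data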;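 note: cells challenged with S1P at its EC80 of 0.8 µM; blue over green emission ratio from cleaved BLA substrate after 4 h stimulation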
S1P4 antagonist – human S1P4 receptor antagonism; S1P4-expressing cells, antagonist mode, reporter read-out; inhibition, % at 4.98 µM; 220,000 tested, 0.26% active; AID 1510; in the data active = inhibition above about 29%
A number is an active result; - = inactive; . = not tested or not shown.

SMILES	L major viab	MDM2 E3 inh	S1P4 agonist	S1P3 antag	S1P4 antagonist
CCN1CCN(c2ncnc3c2sc(=S)n3-c2ccccc2)CC1	51.6	-	-	-	-
CN(Cc1ccncn1)C(=O)CC1C(=O)NCCN1Cc1cccc(Oc2ccccc2)c1 (stereo not given)	95	-	-	-	-
CN(c1ccccc1)S(=O)(=O)c1ccc(NC(=S)NC(=O)c2ccccc2)cc1	100	-	-	.	-
OC(Cc1cccnc1)(Cc1cccnc1)c1cc2ccccc2[nH]1	55	-	-	-	-
O=C1CCCCC1C(O)c1ccc(Cl)cc1 (stereo not given)	.	-	-	-	-
NNC(=S)NCc1ccccc1	.	-	-	-	-
CC(C)NCc1nnc(-c2ccccc2Cl)o1	-	-	-	-	-
NS(=O)(=O)c1ccc(CCNC(=O)C(=O)C2C(=O)Nc3ccccc32)cc1 (stereo not given)	.	-	-	-	-
Cc1cc(C(=O)CSc2nnnn2C)c(C)n1-c1ccc2c(c1)OCCO2	-	-	-	-	-
O=C(OCc1ccc2c(c1)OCO2)c1cccc(S(=O)(=O)N2CCCCC2)c1	55	-	-	.	-
CCOc1ccc(C(=O)Nc2cc(-c3nc4ccccc4[nH]3)ccc2Cl)cc1[N+](=O)[O-]	95.6	-	-	-	-
N#C/C(=C\c1cccs1)c1nc2ccccc2[nH]1	60	-	-	-	-
CC(C)NC(=O)CSc1nnc(C2CC2)n1-c1ccccc1	-	-	-	.	-
Cc1ccc(-n2c(C)cc(C3=NNC(=NC4CC4)SC3)c2C)cc1C	87	-	-	-	-
COc1ccc(CN2C(=O)Cc3c2nc(N)c2c(N)nc(N4CCCCC4)c(C#N)c32)cc1	-	-	-	-	-
CCOC(=O)c1c(NC(=O)Cn2cnc([N+](=O)[O-])n2)sc2c1CCC(C)C2 (stereo not given)	98	-	-	.	-
Cc1cc(Cl)c(S(=O)(=O)N2CCCCCC2)cc1OCC(=O)NC1CCCCC1	96	-	-	.	-
COCCn1nnnc1CN(Cc1ccco1)Cc1cc2cc3c(cc2[nH]c1=O)OCO3	-	-	-	.	-
Cc1cccc(N2CCN(C(=O)c3cc(S(=O)(=O)N(C)C)ccc3N3CCCC3)CC2)c1C	54	-	-	-	-
CC[n+]1c(C)sc2sc3ccccc3c21	.	.	-	-	-
O=c1c2ccc([N+](=O)[O-])cc2ncn1Cc1ccccc1C(F)(F)F	-	-	-	-	-
CCOC(=O)CC(NC(=O)C(CC)c1ccccc1)c1ccccc1Cl (stereo not given)	95	-	-	-	-
COc1ccc(CNC(=O)c2c(F)c(F)c(F)c(F)c2F)cc1	52.7	-	-	-	-
Cc1ccc([C@@H]2C[C@H]3CN(Cc4cccc(Cl)c4)C(=O)[C@]34CCCN24)o1	-	-	-	-	-
O=C(Nc1ncc(Br)s1)C(Cc1ccccc1)n1cccc1 (stereo not given)	-	-	-	66.8	-
SMILES	L major viab	MDM2 E3 inh	S1P4 agonist	S1P3 antag	S1P4 antagonist
CC(C)CN(CCOc1cccc(N2C(=O)C3=C(CCCC3)C2=O)c1)CC(C)C	63	-	-	-	-
O=C1CCN(c2ccc([N+](=O)[O-])cc2F)CC1	-	-	-	-	-
Clc1ccc(Nc2nc(-c3ccncc3)cs2)cc1	-	.	-	.	-
COCCNC(=S)Nc1ccc2nc(N3CCCC3)cc(C)c2c1	99.9	-	-	-	-
O=C(Nc1ccccc1-c1ccccc1)C(c1ccccc1)c1ccccc1	-	-	-	-	-
CN(Cc1cc2ccccc2[nH]c1=O)C(=O)c1cccs1	-	-	-	-	-
S=c1[nH]nc(COc2ccccc2)n1/N=C/C(Cl)=C/c1ccccc1	80.6	-	-	.	-
N=c1c(C(=O)NC2CCCCC2)cc2c(=O)n3ccccc3nc2n1CCN1CCOCC1	.	.	.	-	.
Cc1ccc(NC(=S)Nc2ccc3nc(-c4ccccn4)c(-c4ccccn4)nc3c2)cc1C	71.8	-	-	-	-
CC1C(C#N)=C(N)OC2=C1C(=O)CC(c1ccccc1)C2 (stereo not given)	-	-	-	-	-
Clc1cccc(Cl)c1/C=C/c1nc2ccccc2[nH]1	98	-	-	.	-
S=C(NCc1ccc(Cl)cc1)NC1CCN(Cc2ccccc2)CC1	80.0	-	-	-	-
